# Data as given in ChEMBL document CHEMBL1123911, “Dopamine agonists: effects of charged and uncharged analogues of dopamine” (1987).
# Key:
# [1] = species: Rattus norvegicus; assay: Ability to inhibit the K+-induced release of [3H]acetylcholine in normal striatal slices at 30 uM; assay type: functional; design: scale not given: the % may be the effect or the level left
# Procedure, shortened: (§1)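 Striatal slices in Krebs–Ringer bicarbonate with 0.6 mM ascorbic acid, 0.03 mM Na2EDTA and 11 mM glucose, gassed 95% O2/5% CO2, labelled 20 min with [3H]choline, then superfused at 0.5 mL/min. At 55 min, 12.5 mM K+ (Na+ lowered equimolarly) was applied for 10 min, with drug present from 10 min before. Scintillation counting gave fractional tritium release above spontaneous outflow, expressed as % of drug-free control.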
# [2] = species: Rattus norvegicus; assay: Ability to inhibit the K+-induced release of [3H]Acetylcholine in dopamine depleted striatal slices at 30 uM; assay type: functional; design: scale not given: the % may be the effect or the level left; procedure, shortened: as §1
# [3] = species: Rattus norvegicus; assay: Ability to inhibit the K+-induced release of [3H]acetylcholine in normal striatal slices at 1 uM; assay type: functional; design: scale not given: the % may be the effect or the level left
# Procedure, shortened: (§2)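 Striatal slices in Krebs–Ringer bicarbonate with 0.6 mM ascorbic acid, 0.03 mM Na₂EDTA and 11 mM glucose, gassed with 95% O₂/5% CO₂. Slices were labelled 20 min with [³H]choline, then superfused at 0.5 mL/min. Drug was added 10 min before and during 12.5 mM K⁺ (Na⁺-compensated) for 10 min. K⁺-evoked fractional tritium release above baseline is given as % of drug-free control, ±SEM.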
# [4] = species: Rattus norvegicus; assay: Ability to inhibit the K+-induced release of [3H]acetylcholine in normal striatal slices at 0.1 uM; assay type: functional; design: scale not given: the % may be the effect or the level left; procedure, shortened: as §2
# [5] = species: Rattus norvegicus; assay: Ability to inhibit the K+-induced release of [3H]acetylcholine in dopamine depleted striatal slices at 0.1 uM; assay type: functional; design: scale not given: the % may be the effect or the level left; procedure, shortened: as §2
# [6] = species: Rattus norvegicus; assay: Inhibition of stimulation of [3H]- acetylcholine release in rat striatal tissue; assay type: functional, Striatum; procedure, shortened: as §1
# [7] = species: Rattus norvegicus; assay: Ability to inhibit the K+-induced release of [3H]Acetylcholine in normal striatal slices at 60 uM; assay type: functional; design: scale not given: the % may be the effect or the level left; procedure, shortened: as §2
smiles,measurement,setting,value
C[S+]([O-])CCc1ccc(O)c(O)c1 (stereo not given),Control,[1],101%
C[S+](C)CC(O)c1ccc(O)c(O)c1.[I-] (stereo not given),Control,[1],113%
C[N+](C)(C)CCc1ccc(O)c(O)c1.[I-],Control,[1],52%
same,Control,[2],53%
C[N+]1(C)CCc2cccc3c2[C@H]1Cc1ccc(O)c(O)c1-3,Control,[3],59%
CN1CCc2cccc3c2[C@H]1Cc1ccc(O)c(O)c1-3 [APOMORPHINE],Control,[4],60%
same,Control,[5],56%
CS(=O)(=O)CCc1ccc(O)c(O)c1,Control,[1],122%
CSCCc1ccc(O)c(O)c1,Control,[1],82%
same,Inhibition,[6],18%
same,Control,[2],100%
C[S+](C)CCc1ccc(O)c(O)c1.[I-],Control,[1],50%
same,Control,[2],61%
NCCc1ccc(O)c(O)c1 [DOPAMINE],Control,[1],40%
same,Control,[3],70%
C[Se]CCc1ccc(O)c(O)c1,Control,[1],95%
NC[C@H](O)c1ccc(O)c(O)c1 [NOREPINEPHRINE],Control,[7],85%
same,Control,[1],101%
C[Se+](C)CCc1ccc(O)c(O)c1.[I-],Control,[1],57%
same,Control,[2],47%
